Key:
[1] = in vitro, independent of concentration; ref package insert of JAYPIRCA; cited from earlier work
[2] = tested on: patients with covalent BTKi-pretreated CLL; conditions: cited from earlier work
[3] = cited from earlier work
mutant BTK C481R = conditions: cited from earlier work
CLL/SLL patients = conditions: 323 patients; cited from earlier work
[4] = Stability of pirtobrutinib in rat plasma under different storage conditions; format: in vitro ADME; conditions: for Stability RE %: n = 6
How it was run: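 Blank rat plasma was spiked 1:10 with working solution to make QCs of 1, 25 and 400 ng/mL, six replicates each. These were held at room temperature 4 h, in the autosampler at 4 °C 24 h, through three freeze-thaw cycles, or at -80 °C 30 days. Samples then underwent cold-methanol protein precipitation with IS and UHPLC-MS/MS; RSD% and RE% were reported.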

[5] = tested on: CYP3A4, UGT1A8 and UGT1A9; conditions: ref package insert of JAYPIRCA; cited from earlier work
[6] = Pharmacokinetic study of pirtobrutinib in rats; format: in vivo, Sprague–Dawley rats
How it was run: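 Six male Sprague–Dawley rats (8 weeks, 230 g ± 10 g), fasted 12 h, got a single intragastric 10 mg·kg-1 suspension in 0.5% CMC-Na. Ophthalmic-vein blood (200 µL, EDTA-K2) was drawn pre-dose and at 0.25–48 h; plasma was frozen at -80 °C. Plasma underwent cold-methanol protein precipitation with IS, then C18 UHPLC-MS/MS (0.5–500 ng/mL calibration). Parameters came from non-compartmental analysis.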

[7] = ref package insert of JAYPIRCA, cited from earlier work
mutant BTK C481S = conditions: cited from earlier work
mutant BTK C481T = conditions: cited from earlier work
[8] = male, Sprague-Dawley, rat, plasma, po, 10 mg/kg

- Stability RE % ([4]; 1.0 ng/mL, autosampler 4 ℃, 24 h after preparation): -6.9%
- Stability RE % ([4]; 25 ng/mL, autosampler 4 ℃, 24 h after preparation): -9.4%
- Stability RE % ([4]; 400 ng/mL, autosampler 4 ℃, 24 h after preparation): -11.7%
- Stability RE% value, three QC samples ([4]; all four storage conditions, absolute (±) value): < 11.7%
- Stability RE % ([4]; rat plasma, 1.0 ng/mL, -80 ℃, 30 days): -1.8%
- Stability RE % ([4]; rat plasma, 1.0 ng/mL, room temperature, 4 h): 0%
- Stability RE % ([4]; rat plasma, 1.0 ng/mL, three freeze-thaw): -3.7%
- Stability RE % ([4]; rat plasma, 25 ng/mL, -80 ℃, 30 days): 9.4%
- Stability RE % ([4]; rat plasma, 25 ng/mL, room temperature, 4 h): 1.7%
- Stability RE % ([4]; rat plasma, 400 ng/mL, three freeze-thaw): 6.0%
- Stability in plasma ([4]; several storage and handling conditions): stable
- plasma concentration at last sampling timepoint ([6]; 48 h after intragastric 10 mg·kg−1, LLOQ 0.5 ng/ml): below the LLOQ
- concentration at 0.25 h ([6]; male, Sprague-Dawley, rat, plasma, oral, 10 mg·kg−1): 140 ng/mL
- AUC(0-inf) [6, 8]: 2350 ± 582 ng·h/mL
- AUC(0-t) [6, 8]: 2340 ± 578 ng·h/mL
- Cmax [6, 8]: 344 ± 56.6 ng/mL
- MRT inf [6, 8]: 5.15 ± 0.94 h
- MRT last [6, 8]: 5.05 ± 0.923 h
- Tmax [6, 8]: 1.08 ± 0.736 h
- half-life [6, 8]: 2.95 ± 0.121 h
SMILES: COc1ccc(F)cc1C(=O)NCc1ccc(-c2nn([C@@H](C)C(F)(F)F)c(N)c2C(N)=O)cc1 [Pirtobrutinib]
- human protein binding [1]: 96%
- ORR versus venetoclax monotherapy [2]: significantly higher
- permeability in vitro [3]: high
- inhibition of autophosphorylation of Y223 (mutant BTK C481R): can inhibit
- dose-limiting toxicities (CLL/SLL patients): no dose-limiting toxicities
- patients discontinuing medication due to treatment-related AEs (CLL/SLL patients): 1%
- metabolism in vitro [5]: primarily metabolized by CYP3A4 and direct glucuronidation by UGT1A8 and UGT1A9
- mean apparent clearance ([7]; (37.2%) printed as spread): 2.05 L/h
- median time to reach peak plasma concentration (tmax) ([7]; range 0.833 to 4.15 h): approximately 2 h
- effective half-life [7]: approximately 19 h
- absolute bioavailability ([7]; single oral 200 mg dose, range 75.9–90.9%): 85.5%
- inhibition of autophosphorylation of Y223 (mutant BTK C481S): can inhibit
- inhibition of autophosphorylation of Y223 (mutant BTK C481T): can inhibit

Source: article PMC11847389 (BMC Chemistry, 2025)
